Activity calls are given as the source filed them. No cut-off for these calls is given here.

The text below walks through data of ChEMBL document CHEMBL4024795, “G-Quadruplex Identification in the Genome of Protozoan Parasites Points to Naphthalene Diimide Ligands as New Antiparasitic Agents” (J Med Chem, 2018).

Series [1] relates to Leishmania major. Description: Antileishmanial activity against Leishmania major MHOM/IL/80/Friedlin promastigotes after 72 hrs by MTT assay. The series is classed as functional. The gist of the method: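 L. major Friedlin promastigotes at 1 × 10^6 per mL, 72 h at 28 °C in modified RPMI-1640 + 10% hiFBS with increasing drug concentrations; proliferation by MTT, absorbance 540 nm.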
On the technique in general: Formazan colour is commonly taken as a measure of viable cells.

Series [2] can be described thus: Selectivity index, ratio of IC50 for human MRC5 cells to IC50 for bloodstream form of Trypanosoma brucei brucei. The series is classed as toxicity. Conditions: read-out: Ratio IC50. The gist of the method:
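Ratio of IC50 in MRC-5 to IC50 in parasite. Bloodstream-form T. b. brucei single-marker S427 (1 × 10^4/mL, HMI-9 + 10% hiFBS) was exposed to increasing compound for 72 h at 37 °C, 5% CO2, with alamarBlue fluorescence (ex 550/em 590).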

Series [3] can be described thus: Selectivity index, ratio of IC50 for human MRC5 cells to IC50 for erythrocyte stage of Plasmodium falciparum 3D7. The series is classed as toxicity. Conditions: read-out: Ratio IC50.
The species entered for series [4] is Danio rerio. Description: Acute toxicity in AB zebrafish embryo assessed as no observed effect concentration with mortality score of >20% at 100 uM after 96 hrs post-fertlization. To be noted: in vivo. The essentials: (§1)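 AB-strain embryos, with abnormal ones discarded, were placed 20 per condition at 3 hpf into compound dilutions in 0.1% DMSO/E3 (0.01, 0.1, 1, 10, 100 μM) and kept at 28.5 °C to 96 hpf. Mortality was scored and LC50 fitted by sigmoidal curve. NOEC/LOEC took >20% mortality as the effect. Controls were 0.1% DMSO (triplicate) and DEAB.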

The species entered for series [5] is Danio rerio. Description: (§2) Acute toxicity in AB zebrafish embryo assessed as mortality after 96 hrs post-fertlization. Conditions: in vivo, 96 h. The essentials: as §1
Series [6] concerns Plasmodium falciparum. Description: Antimalarial activity against erythrocyte stage of Plasmodium falciparum 3D7 preincubated for 48 hrs followed by [3H]-hypoxanthine addition measured after 18 hrs by liquid scintillation counting. The series is classed as functional. The essentials: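 P. falciparum 3D7-infected erythrocytes (1.5% hematocrit, 0.6% parasitemia) in RPMI 1640 + 10% AB human serum, DMSO ≤0.25% final. After 48 h at 37 °C, 0.6 μCi [3H]-hypoxanthine added for 18 h. Cells harvested onto glass-fibre filters and counted by scintillation, with uninfected-erythrocyte background subtracted. IC50 = 50% growth inhibition.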

Series [7] has as its system MRC5. In words: Cytotoxicity against human MRC5 cells assessed as cell growth inhibition after 72 hrs by MTT assay. Conditions: MRC5, 72 h. Format: cell-based. The gist of the method: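 MRC5 cells in low-glucose DMEM + 10% hiFBS, seeded by trypsinization at 5000 cells/well with increasing compound concentrations. MTT read-out after 72 h at 37 °C. IC50 = 50% growth reduction versus untreated cells.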

The subject of series [8] is Trypanosoma brucei brucei. In words: Antitrypanosomal activity against bloodstream form of Trypanosoma brucei brucei after 72 hrs by alamar blue assay. Format: functional. The essentials:
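Bloodstream-form T. b. brucei single marker S427 (S16) in HMI-9 + 10% hiFBS, seeded at 1 × 10^4 per mL. Increasing compound concentrations for 72 h at 37 °C, 5% CO2. Proliferation by alamarBlue fluorescence (ex 550/em 590 nm).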
(In general: Resazurin is reduced to fluorescent resorufin, in cell work by metabolically active cells.)

A short description of series [9]: Selectivity index, ratio of IC50 for human MRC5 cells to IC50 for Leishmania major MHOM/IL/80/Friedlin promastigotes. Format: toxicity. To be noted: read-out: Ratio IC50. The gist of the method: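 SI is IC50(MRC-5)/IC50(parasite). L. major Friedlin promastigotes (1 × 10^6/mL) were exposed to increasing compound in modified RPMI-1640 + 10% hiFBS for 72 h at 28 °C, with MTT read at 540 nm. MRC5 cells (5000/well, low-glucose DMEM + 10% hiFBS) got increasing compound for 72 h at 37 °C, with MTT read-out. IC50 is versus untreated cells.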

The nature of series [10]: Drug localization in Trypanosoma brucei kinetoplast at 5 uM after 150 mins by confocal microscopic analysis. Conditions: 2.5 h. Format: ADME. The gist of the method: (§3)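 T. brucei exposed to 5 μM compound in medium at 37 °C for 30 or 150 min. Fixed in 4% paraformaldehyde for 30 min, washed twice in cold PBS, then imaged by confocal microscopy using the compounds' intrinsic fluorescence.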

The subject of series [11] is Trypanosoma brucei. Description: Binding affinity to Trypanosoma brucei FT-labeled EBR1 G-quadruplex DNA at 3 uM by circular dichroism spectroscopic analysis. The gist of the method:
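EBR1-FT quadruplex at 3 μM in 10 mM lithium cacodylate pH 7.2 with 100 mM KCl, titrated with ligand (ratio 1:0 to 1:10). Spectra recorded at 25 °C in a 1 cm cell, average of three scans at 100 nm/min, 2 nm bandwidth.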
(In general: Circular dichroism is widely used to follow secondary structure.)

Series [12] concerns Trypanosoma brucei. In words: Drug localization in Trypanosoma brucei nucleus at 5 uM after 150 mins by confocal microscopic analysis. To be noted: 2.5 h. The series is classed as ADME. The essentials:
as §3

Series [13] concerns human telomeric hTel G-quadruplex DNA (Homo sapiens). In words: Binding affinity to FT-labeled human telomeric hTel G-quadruplex DNA assessed as change in melting temperature at 2 uM at pH 7.2 by FRET melting assay.
Series [14] is described as follows: as §2. More on the design: species or system Danio rerio. To be noted: AB, in vivo. The essentials: as §1
Series [15] in a line: Drug localization in Trypanosoma brucei nucleus at 5 uM after 30 mins by confocal microscopic analysis. To be noted: 0.5 h. Format: ADME. The essentials:
as §3

The nature of series [16]: Drug localization in Trypanosoma brucei kinetoplast at 5 uM after 30 mins by confocal microscopic analysis. Conditions: 0.5 h. The series is classed as ADME. The essentials:
as §3

For series [17], the species on record is Danio rerio. Description: Acute toxicity in AB zebrafish embryo assessed as lowest observed effect concentration with mortality score of >20% at 100 uM after 96 hrs post-fertlization. Conditions: in vivo. The gist of the method:
as §1

In series [1], `CCCCCCCCCCCCCCCCOP(=O)([O-])OCC[N+](C)(C)C` [MILTEFOSINE] had an IC50 of 6070 nM.
Regarding `C[C@H]1O[C@@H](n2cc(CNc3cc4c5c(ccc6c5c3C(=O)N(CCCN(C)C)C6=O)C(=O)N(CCCN(C)C)C4=O)nn2)[C@H](O)[C@@H](O)[C@@H]1O`, the IC50 in series [1] turned out to be 184 nM; in [6], 225 nM; in series [7], 910 nM; in series [8] it was 17 nM. The selectivity ratio was 53.5 in series [2], 4 in [3] and 4.9 in series [9]. Moreover, the no observed adverse effect level (NOAEL) in series [4] was 100 µM. In [5], the LC50 was 170 µM.
Turning to `CN(C)CCCN1C(=O)c2ccc3c4c(c(NCc5cn(CCO[C@@H]6O[C@H](CO)[C@@H](O)[C@H](O)[C@H]6O)nn5)cc(c24)C1=O)C(=O)N(CCCN(C)C)C3=O`, the Drug uptake result in [10], in [12], in [15] and in series [16] was “Active” in each case. The outcome in series [11] was Active. The IC50 in series [1] is 537 nM; in series [6], 275 nM; in series [7], 710 nM. For the same compound, in series [3], the selectivity ratio came to 2.6. Moreover, in series [13], the ΔTm came out at 10 °C. Also, in series [4], the NOAEL came to 100 µM. Also, the LC50 at 96 h in series [14] was greater than 1 mM.
Regarding `CN(C)CCCN1C(=O)c2ccc3c4c(c(NCc5cn([C@@H]6O[C@H](CO)[C@@H](O)[C@H](O)[C@H]6O)nn5)cc(c24)C1=O)C(=O)N(CCCN(C)C)C3=O`, the IC50 in series [1] was determined as 244 nM; in series [6], 1350 nM; in series [7], 1150 nM; in series [8] it was 24 nM. Moreover, in [3], the selectivity ratio is 0.9. Further, in series [4], the NOAEL was determined as 100 µM. Moreover, in series [14], the median lethal concentration (LC50) at 96 h is greater than 1 mM.
With `CN(C)c1ccc(Nc2c3ccc(NC(=O)CCN4CCCC4)cc3nc3cc(NC(=O)CCN4CCCC4)ccc23)cc1`, the IC50 in series [1] came to 12700 nM; in series [6], 9700 nM; in series [7], 8330 nM; in series [8], 5510 nM. Moreover, the selectivity ratio was determined as 1.5 in series [2], 0.9 in series [3] and 0.7 in series [9].
Consider `C[n+]1ccc(-c2c3nc(c(-c4cc[n+](C)cc4)c4ccc([nH]4)c(-c4cc[n+](C)cc4)c4nc(c(-c5cc[n+](C)cc5)c5ccc2[nH]5)C=C4)C=C3)cc1`, for which the half-inhibitory concentration (IC50) in series [1] was 20800 nM; in series [6], greater than 25000 nM; in [7], greater than 25000 nM; in [8], greater than 10000 nM. For the same compound, in series [9], the selectivity ratio is greater than 1.7.
As to `NCCOc1cc(C(=O)Nc2cc(OCCN)c3ccccc3n2)nc(C(=O)Nc2cc(OCCN)c3ccccc3n2)c1` [PYRIDOSTATIN], the half-maximal inhibitory concentration (IC50) was 5000 nM in series [1], 2650 nM in series [6], 5380 nM in series [7] and 7820 nM in series [8]. Further, the results for the selectivity ratio in series [2], in series [3] and in series [9] were 0.7, 2 and 1.1, respectively.
As to `CN(C)CCCN1C(=O)c2ccc3c4c(c(NCc5cn(CCO[C@H]6O[C@H](CO)[C@@H](O)[C@H](O)[C@@H]6O)nn5)cc(c24)C1=O)C(=O)N(CCCN(C)C)C3=O`, the half-inhibitory concentration (IC50) amounted to 306 nM in series [1], 180 nM in series [6], 810 nM in series [7] and 21 nM in series [8]. The selectivity ratio in [2] came to 38.6; in [3] it was 4.5; in [9], 2.6. Also, the NOAEL in [4] came to 100 µM. In addition, the median lethal concentration (LC50) at 96 h in series [14] was greater than 1 mM.
For the compound `CC(=O)N[C@@H]1[C@@H](O)[C@H](O)[C@@H](CO)O[C@H]1n1cc(CNc2cc3c4c(ccc5c4c2C(=O)N(CCCN(C)C)C5=O)C(=O)N(CCCN(C)C)C3=O)nn1`, the concentration for half-maximal inhibition (IC50) in series [1] worked out at 1040 nM; in series [6], 360 nM; in series [7], 510 nM; in series [8], 89 nM. The results for the selectivity ratio in series [2], in series [3] and in [9] were 5.7, 1.4 and 0.5, respectively. For the same compound, the NOAEL in series [4] stood at 100 µM. For the same compound, in [14], the LC50 at 96 h was greater than 1 mM.
For `CCCNc1cc2c3c(ccc4c3c1C(=O)N(CCCN(C)C)C4=O)C(=O)N(CCCN(C)C)C2=O`, the Drug uptake result in series [10], in series [12], in [15] and in series [16] was “Active” in each case. Also, the result in series [11] was Active. Also, the IC50 in series [1] worked out at 34 nM; in series [6] it was 91 nM; in series [7] it was 360 nM. Further, the MTC in series [17] was determined as 1000 µM. The selectivity ratio in series [3] was determined as 4. For the same compound, the ΔTm in series [13] was 19 °C. Further, the no-observed-adverse-effect level (NOAEL) in [4] turned out to be 100 µM. Further, the 50% lethal concentration (LC50) in [5] was 410 µM.

A word on the IC50: it is the concentration that gives 50% inhibition. As usually defined, the NOAEL is the highest dose or exposure tested at which no adverse effect was seen. Broadly, the LC50 is the concentration lethal to half of the exposed cells or organisms. In general, ΔTm refers to the change in melting temperature against a reference sample.
